An excerpt weighted towards active compounds, which were near 4.8% of everything screened.
CSC inhib: cancer stem cell viability inhibitors, primary screen, luminescence. cancer stem cell-like cells viability. inhibition, % at 7.5 µM. 300,000 tested, 1.1% active; in the data active means inhibition above about 75%; tested in HMLE shEcad cells
Mdm2-MdmX inh: inhibitors of human Mdm2-MdmX association, primary screen, cell-based, luminescence, split luciferase, SaOS-2, uHTS; Protein Mdm4 (Homo sapiens) + E3 ubiquitin-protein ligase Mdm2 (Homo sapiens), …; SaOS-2 split-luciferase Mdm2/MdmX complementation; inhibition, % at 8 µM; 330,000 tested, 3% active;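 active means inhibition of at least 50% at 8 µM in the primary screen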
Beta apoptosis: inhibitors of cytokine-induced beta cell apoptosis, primary screen, luminescence | INS-1E cytokine-induced death, ATP luminescence, 48 h; percent of positive-control rescue, neutral wells zero | protection from apoptosis, % (concentration not given with the values) | 300,000 tested, 0.8% active | AID 435005, 2010;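 active means Every replicate reaches about 75%, or at least half do and their mean reaches it too, limit read from the data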;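 further: 0% = cytokine-treated negative control wells and 100% = positive control rescue; higher means more ATP so stronger rescue from cytokine killing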
SKKanGAS inh: S. pyogenes SKKanGAS growth inhibitors in kanamycin, primary screen, streptokinase expression inhibitor project, SKKanGAS strain, BacTiter-Glo luminescence; 6 h; 300,000 tested, 1.3% active; inhibition, % at 7.5 µM; AID 1662, 2009;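 active means mean replicate score, as percent of positive control median, at least 50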;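 further: strain carries kanamycin resistance gene driven by streptokinase promoter and grows in 40 µg/ml kanamycin; loss of luminescence reflects streptokinase promoter inhibition or plain growth inhibition; 0% = median of DMSO wells and 100% = positive control at its reference dose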
XBP1 UPR activ: activators of adaptive XBP1 UPR arm, primary screen, cell-based, CHO-XBP1 luciferase reporter, luminescence, uHTS | IRE1-XBP1 UPR activation; percent of tunicamycin response, DMSO as zero | activation, % at 20 µM | 330,000 tested, 0.33% active | AID 463104, 2010;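 active means versus positive control, 20 µM dose yields 30% or more activation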;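 further: 100% = tunicamycin at 10 µg/mL and 0% = DMSO only wells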
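Material – CHO cell line with stable XBP1 luciferase reporter · Buffer or medium – F12 plus 10% FBS · Compound – single point, 20 µM final compound, 1% DMSO · Schedule – 16-18 h cell attachment at 37 °C, then 6 h compound exposure · Signal – Steady-Glo luminescence read · Benchmarks – high control tunicamycin 10 µg/mL final, low control DMSO vehicle only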
CHOP UPR activ: activators of apoptotic CHOP UPR arm, primary screen, cell-based, CHO-CHOP luciferase reporter, luminescence, uHTS | 330,000 tested, 0.34% active | activation, % at 10 µM | UPR activation; percent of tunicamycin response over DMSO baseline;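 active means at 10 µM dose, activation of 40% or more, normalized to positive control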;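 further: 100% = tunicamycin at 10 µg/mL and 0% = DMSO alone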
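Evaluation: % reporter activation, DMSO baseline versus tunicamycin full activation; System: CHO-CHOP luciferase reporter cell line; Input: 500 cells/well; Incubation: 6 h compound treatment, 37 °C; Measured by: Steady-Glo luciferase luminescence; Dosing: one dose, 10 µM in 0.5% DMSO; Buffer or medium: F12 medium, 10% FBS; Benchmarks: positive tunicamycin 10 µg/mL, negative DMSO alone.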
* = called active by the depositor.

What do the screens show for `O=C(NC(Cc1ccccc1)C(=O)O)NC12CC3CC(CC(C3)C1)C2` (stereo not given)?
CSC inhib: -6.3; Mdm2-MdmX inh: 5.6; SKKanGAS inh: 3.4; XBP1 UPR activ: -7.0; CHOP UPR activ: 1.9

How did Cc1ccccc1N1CCN(Cc2c[nH]c3ccccc23)CC1 do in these assays?
CSC inhib: 30.4; Mdm2-MdmX inh: 9.4; Beta apoptosis: 111.2*; SKKanGAS inh: -5.7; XBP1 UPR activ: 2.1; CHOP UPR activ: 4.6

Results for COc1ccccc1NS(=O)(=O)c1ccc(N/N=C/c2c(C)nn(-c3ccccc3)c2N2CCCC2)c([N+](=O)[O-])c1 ?
CSC inhib: 52.9; Mdm2-MdmX inh: 22.8; Beta apoptosis: 9.1; SKKanGAS inh: 8.2; XBP1 UPR activ: -2.4; CHOP UPR activ: 3.7

Results for Cc1ccccc1N1CCN(S(=O)(=O)c2nnc(NC(=O)c3ccco3)s2)CC1 ?
CSC inhib: 33.6; Mdm2-MdmX inh: 20.1; Beta apoptosis: 2.5; SKKanGAS inh: 50.6*; XBP1 UPR activ: -2.2; CHOP UPR activ: 1.8

What do the screens show for `COC(=O)C(C(C)C)N(Cc1cc(OC)cc(OC)c1)S(=O)(=O)CCl` (stereo not given)?
Mdm2-MdmX inh: -9.5; XBP1 UPR activ: -2.4; CHOP UPR activ: 0.5

What do the screens show for `CC1CCCN(CC(O)COc2ccc(S(=O)(=O)N3CCCC3)cc2[N+](=O)[O-])C1` (stereo not given)?
CSC inhib: 23.0; Mdm2-MdmX inh: -26.7; Beta apoptosis: -6.4; XBP1 UPR activ: -1.0; CHOP UPR activ: 0.7

What do the screens show for `CC(=O)c1ccc(NC(=S)NCc2cccnc2)cc1`?
CSC inhib: 19.8; Mdm2-MdmX inh: 11.1; Beta apoptosis: 100.1*; SKKanGAS inh: -2.1; XBP1 UPR activ: 1.1; CHOP UPR activ: 1.8

Results for O=C(c1ccc(C#CC2(O)CCCCC2)cc1)N1CCN(Cc2ccccc2)CC1 ?
CSC inhib: -5.0; Mdm2-MdmX inh: 12.9; Beta apoptosis: -1.5; SKKanGAS inh: 3.7; XBP1 UPR activ: -8.1; CHOP UPR activ: -0.3

Results for O=C(/C=C/c1ccc2c(c1)OCCCO2)c1ccc2ccccc2c1O ?
CSC inhib: 94.8*; Mdm2-MdmX inh: 15.5; Beta apoptosis: -6.5; SKKanGAS inh: 0.6; XBP1 UPR activ: -3.9; CHOP UPR activ: 4.8

What do the screens show for `COCCCN1C(=O)N(c2ccc(F)cc2)C(=O)C1CC(=O)Nc1ccc(OC)cc1` (stereo not given)?
CSC inhib: -3.8; Mdm2-MdmX inh: 14.7; SKKanGAS inh: 2.0; XBP1 UPR activ: -3.7; CHOP UPR activ: -1.6

What do the screens show for `O=[N+]([O-])c1ccc(O)c(/C=N/Nc2ccc(Cl)nn2)c1`?
CSC inhib: 106.8*; Mdm2-MdmX inh: 40.2; Beta apoptosis: 110.0*; SKKanGAS inh: 101.6*; XBP1 UPR activ: 5.2; CHOP UPR activ: 19.1

Results for CC1CCCN(C(=O)C2CCN(S(=O)(=O)c3ccc4c(c3)CC(C)N4C(=O)C3CC3)CC2)C1 (stereo not given) ?
CSC inhib: -5.2; Mdm2-MdmX inh: 38.3; Beta apoptosis: -1.8; SKKanGAS inh: 5.3; XBP1 UPR activ: -2.7; CHOP UPR activ: 1.8

What do the screens show for `CCOC(=O)c1cnc(-n2nc(C)cc2C)nc1NC`?
CSC inhib: -14.0; Mdm2-MdmX inh: -3.1; Beta apoptosis: 0.2; SKKanGAS inh: inconclusive; XBP1 UPR activ: 0.4; CHOP UPR activ: 1.4

How did Cc1cc(C)nc(SCC(=O)Nc2ccnc3ccccc23)n1 do in these assays?
CSC inhib: 10.6; Mdm2-MdmX inh: 37.8; Beta apoptosis: 101.6*; SKKanGAS inh: 3.8; XBP1 UPR activ: 0.0; CHOP UPR activ: 2.7

Results for COC(=O)C1=C(C)NC(C)=C(C(=O)OC)C1C(=O)OCC(=O)c1ccc(Br)cc1 ?
Mdm2-MdmX inh: -19.7; Beta apoptosis: 1.2; XBP1 UPR activ: -1.8; CHOP UPR activ: 0.3

What do the screens show for `COc1ccc([C@H]2Oc3cc(O)cc(O)c3C(=O)C2[C@@H]2C(=O)c3c(O)cc(O)cc3O[C@@H]2c2ccc(OC)cc2)cc1` (stereo not given in full)?
CSC inhib: 142.4*; Mdm2-MdmX inh: 40.4; Beta apoptosis: 7.6; SKKanGAS inh: 100.2*; XBP1 UPR activ: 2.7; CHOP UPR activ: 1.6

How did Cc1ccc(NC(=O)Cc2nn(C)c(=O)c3ccccc23)cc1F do in these assays?
CSC inhib: -9.5; Mdm2-MdmX inh: 20.3; Beta apoptosis: 86.4*; SKKanGAS inh: 5.9; XBP1 UPR activ: -3.3; CHOP UPR activ: 10.2

High-throughput results (PubChem)
